pIC50: −log10 of the molar value. Values after ≈ are worked out from the molar mass of the structure shown. Active and inactive are the calls of the source. The calls are words filed in the database; no cut-off is given here.
Columns and labels:
Staphylococcus aureus [1] = assay: Antimicrobial activity against methicillin-resistant Staphylococcus aureus L32 clinical isolate by CLIS method; format: functional
Procedure, shortened: (§1)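 MIC and MBC determined against biofilm-forming strains: MSSA ATCC 35556, E. faecalis ATCC 29212, and two clinical biofilm-forming MRSA isolates (L32, L44) obtained from patient blood samples.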

Staphylococcus aureus [2] = assay: Antimicrobial activity against methicillin-resistant Staphylococcus aureus L44 clinical isolate by CLIS method; format: functional; procedure, shortened: as §1
HCT-116 = assay: Cytotoxicity against human HCT116 cells; format: functional, cell-based
Staphylococcus aureus [3] = assay: Antimicrobial activity against methicillin-resistant Staphylococcus aureus L32 clinical isolate assessed as reduction in bacterial load at 2 X MIC over 24 hrs by time-kill assay; format: functional
Procedure, shortened: (§2)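 Time-kill assay at 2× and 4× MIC over 24 h. Starting inoculum 5 × 10⁵ CFU/mL. Read-out is the mean change in bacterial density (log₁₀ CFU/mL) from the starting inoculum at 24 h, compared with a growth control.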

Staphylococcus aureus [4] = assay: Antimicrobial activity against methicillin-resistant Staphylococcus aureus L44 clinical isolate assessed as reduction in bacterial load at 2 X MIC over 24 hrs by time-kill assay; format: functional; procedure, shortened: as §2
Staphylococcus aureus [5] = assay: Antimicrobial activity against methicillin-resistant Staphylococcus aureus L32 clinical isolate assessed as reduction in bacterial load at 4 fold MIC over 24 hrs by time-kill assay; format: functional; procedure, shortened: as §2
Staphylococcus aureus [6] = assay: Antimicrobial activity against methicillin-resistant Staphylococcus aureus L44 clinical isolate assessed as reduction in bacterial load at 4 fold MIC over 24 hrs by time-kill assay; format: functional; procedure, shortened: as §2
Staphylococcus aureus [7] = assay: Inhibition of methicillin-susceptible Staphylococcus aureus ATCC […] biofilm formation assessed as concentration required to eradicate growth after 24 hrs; format: functional
Procedure, shortened: (§3)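 Modified Calgary pin-lid biofilm device, testing sessile bacteria seeded from an established biofilm. MBIC is the concentration giving no visible growth after 24 h incubation of preformed biofilm with antibiotic. MBEC is the minimal concentration that eradicates CFU/mL growth from the biofilm.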

Staphylococcus aureus [8] = assay: Inhibition of Staphylococcus aureus ATCC 35556 biofilm formation at MIC
Enterococcus faecalis [9] = assay: Inhibition of Enterococcus faecalis ATCC 29212 biofilm formation at MIC
Enterococcus faecalis [10] = assay: Antimicrobial activity against Enterococcus faecalis ATCC 29212 by CLIS method
Staphylococcus aureus [11] = assay: Antimicrobial activity against methicillin-susceptible Staphylococcus aureus ATCC 35556 by CLIS method
Enterococcus faecalis [12] = assay: Inhibition of Enterococcus faecalis ATCC 29212 biofilm formation assessed as visible growth after 24 hrs
Staphylococcus aureus [13] = assay: Inhibition of methicillin-susceptible Staphylococcus aureus ATCC 35556 biofilm formation assessed as visible growth after 24 hrs
Enterococcus faecalis [14] = assay: Inhibition of Enterococcus faecalis ATCC 29212 biofilm formation assessed as concentration required to eradicate growth after 24 hrs
Enterococcus faecalis [15] = assay: Antimicrobial activity against Enterococcus faecalis ATCC 29212 assessed as reduction in bacterial load at 2 X MIC over 24 hrs by time-kill assay
Enterococcus faecalis [16] = assay: Antimicrobial activity against Enterococcus faecalis ATCC 29212 assessed as reduction in bacterial load at 4 fold MIC over 24 hrs by time-kill assay
Staphylococcus aureus [17] = assay: Antimicrobial activity against methicillin-susceptible Staphylococcus aureus ATCC 35556 assessed as reduction in bacterial load at 2 X MIC over 24 hrs by time-kill assay
Staphylococcus aureus [18] = assay: Antimicrobial activity against methicillin-susceptible Staphylococcus aureus ATCC 35556 assessed as reduction in bacterial load at 4 fold MIC over 24 hrs by time-kill assay
Staphylococcus aureus [19] = assay: Inhibition of methicillin-resistant Staphylococcus aureus L32 clinical isolate biofilm formation assessed as visible growth after 24 hrs; format: functional; procedure, shortened: as §3
Staphylococcus aureus [20] = assay: Inhibition of methicillin-resistant Staphylococcus aureus L32 clinical isolate biofilm formation assessed as concentration required to eradicate growth after 24 hrs; format: functional, isolateL32; procedure, shortened: as §3
Staphylococcus aureus [21] = assay: Inhibition of methicillin-resistant Staphylococcus aureus L44 clinical isolate biofilm formation assessed as visible growth after 24 hrs; format: functional; procedure, shortened: as §3
Staphylococcus aureus [22] = assay: Inhibition of methicillin-resistant Staphylococcus aureus L44 clinical isolate biofilm formation assessed as concentration required to eradicate growth after 24 hrs; format: functional; procedure, shortened: as §3
Staphylococcus aureus [23] = assay: Inhibition of methicillin-susceptible Staphylococcus aureus ATCC 35556 biofilm formation assessed as concentration required to eradicate growth after 24 hrs

Work on CS[C@@H]1[C@H]2C(=O)N(C)[C@@H](C(C)C)C(=O)OC[C@@H](NC(=O)c3cnc4ccccc4n3)C(=O)N[C@@H](C)C(=O)N(C)[C@@H](C[S+]1[O-])C(=O)N(C)[C@@H](C(C)C)C(=O)OC[C@@H](NC(=O)c1cnc3ccccc3n1)C(=O)N[C@@H](C)C(=O)N2C (stereo partly drawn) yielded an MBC (Staphylococcus aureus [1]) of 7.17 µM (≈ 8.01 µg/mL), an MIC (Staphylococcus aureus [1]) of 1.79 µM (≈ 2 µg/mL) and an MBC (Staphylococcus aureus [2]) of 7.17 µM (≈ 8.01 µg/mL). The MIC (Staphylococcus aureus [2]) was 1.79 µM (≈ 2 µg/mL), the pIC50 (HCT-116) was 6.40 and the log10CFU/ml (Staphylococcus aureus [3]) was -1.35. It also gave a log10CFU/ml (Staphylococcus aureus [4]) of -1.09, a log10CFU/ml (Staphylococcus aureus [5]) of -2.15 and a log10CFU/ml (Staphylococcus aureus [6]) of -2.24. The MBEC (Staphylococcus aureus [7]) was greater than 4 µM, the Activity (Staphylococcus aureus [8]) was “Active” and the Activity (Enterococcus faecalis [9]) was “Active”. It also gave an MBC (Enterococcus faecalis [10]) greater than 14 µM, an MIC (Enterococcus faecalis [10]) of 0.22 µM (≈ 0.246 µg/mL) and an MBC (Staphylococcus aureus [11]) of 3.58 µM (≈ 4 µg/mL). It also gave an MIC (Staphylococcus aureus [11]) of 0.9 µM (≈ 1.01 µg/mL), an MBEC (Enterococcus faecalis [12]) greater than 4 µM and an MBIC (Staphylococcus aureus [13]) of 3.6 µM. For the same molecule, the MBEC (Enterococcus faecalis [14]) was greater than 4 µM, the log10CFU/ml (Enterococcus faecalis [15]) was 0.69 and the log10CFU/ml (Enterococcus faecalis [16]) was -1.04. The log10CFU/ml (Staphylococcus aureus [17]) was -3.39 and the log10CFU/ml (Staphylococcus aureus [18]) was -3.24.
For CS[C@H]1SC[C@H]2C(=O)N(C)[C@@H](C(C)C)C(=O)OC[C@@H](NC(=O)c3cnc4ccccc4n3)C(=O)N[C@@H](C)C(=O)N(C)[C@@H]1C(=O)N(C)[C@@H](C(C)C)C(=O)OC[C@@H](NC(=O)c1cnc3ccccc3n1)C(=O)N[C@@H](C)C(=O)N2C [ECHINOMYCIN], the MBC (Staphylococcus aureus [1]) was 0.91 µM (≈ 1 µg/mL), the MIC (Staphylococcus aureus [1]) was 0.03 µM (≈ 0.033 µg/mL) and the MBC (Staphylococcus aureus [2]) was 0.45 µM (≈ 0.496 µg/mL). For the same molecule, the MIC (Staphylococcus aureus [2]) was 0.03 µM (≈ 0.033 µg/mL), the pIC50 (HCT-116) was greater than 8.52 and the log10CFU/ml (Staphylococcus aureus [3]) was 0.61. It also gave a log10CFU/ml (Staphylococcus aureus [4]) of 0.423, a log10CFU/ml (Staphylococcus aureus [5]) of -2.39 and a log10CFU/ml (Staphylococcus aureus [6]) of -1.23. It also gave an MBIC (Staphylococcus aureus [19]) greater than 4 µM, an MBIC (Staphylococcus aureus [20]) greater than 4 µM and an MBIC (Staphylococcus aureus [21]) greater than 4 µM. For the same molecule, the MBIC (Staphylococcus aureus [22]) was greater than 4 µM, the Activity (Staphylococcus aureus [8]) was “Active” and the Activity (Enterococcus faecalis [9]) was “Active”. For the same molecule, the MBC (Enterococcus faecalis [10]) was 0.11 µM (≈ 0.121 µg/mL), the MIC (Enterococcus faecalis [10]) was 0.01 µM (≈ 0.011 µg/mL) and the MBC (Staphylococcus aureus [11]) was 0.45 µM (≈ 0.496 µg/mL). It also gave an MIC (Staphylococcus aureus [11]) of 0.01 µM (≈ 0.011 µg/mL), an MBIC (Enterococcus faecalis [12]) of 0.22 µM and an MBIC (Staphylococcus aureus [13]) of 0.03 µM. For the same molecule, the MBIC (Enterococcus faecalis [14]) was 0.22 µM, the log10CFU/ml (Enterococcus faecalis [15]) was 0.04 and the log10CFU/ml (Enterococcus faecalis [16]) was -1.42. For the same molecule, the MBEC (Staphylococcus aureus [23]) was 0.22 µM, the log10CFU/ml (Staphylococcus aureus [17]) was -1.54 and the log10CFU/ml (Staphylococcus aureus [18]) was -1.79.
In the case of CS[C@H]1SC[C@H](N(C)C(=O)[C@H](C)NC(=O)[C@@H](CO)NC(=O)c2cnc3ccccc3n2)C(=O)N(C)[C@@H](C(C)C)C(=O)OC[C@@H](NC(=O)c2cnc3ccccc3n2)C(=O)N[C@@H](C)C(=O)N(C)[C@@H]1C(=O)N(C)[C@H](C(=O)O)C(C)C [DEPSIECHINOSERINE], the MBC (Staphylococcus aureus [1]) was greater than 14 µM, the MIC (Staphylococcus aureus [1]) was greater than 14 µM and the MBC (Staphylococcus aureus [2]) was greater than 14 µM. The MIC (Staphylococcus aureus [2]) was greater than 14 µM, the pIC50 (HCT-116) was 5.34 and the MBC (Enterococcus faecalis [10]) was greater than 14 µM. It also gave an MIC (Enterococcus faecalis [10]) of 14 µM (≈ 15.7 µg/mL), an MBC (Staphylococcus aureus [11]) greater than 14 µM and an MIC (Staphylococcus aureus [11]) greater than 14 µM.
Work on CS[C@@H](SC[C@@H](C(=O)N(C)[C@H](C(=O)O)C(C)C)N(C)C(=O)[C@H](C)NC(=O)[C@@H](CO)NC(=O)c1cnc2ccccc2n1)[C@@H](C(=O)N(C)[C@H](C(=O)O)C(C)C)N(C)C(=O)[C@H](C)NC(=O)[C@@H](CO)NC(=O)c1cnc2ccccc2n1 [ECHINOSERINE] yielded an MBC (Staphylococcus aureus [1]) greater than 14 µM, an MIC (Staphylococcus aureus [1]) greater than 14 µM and an MBC (Staphylococcus aureus [2]) greater than 14 µM. The MIC (Staphylococcus aureus [2]) was greater than 14 µM, the pIC50 (HCT-116) was 4.87 and the MBC (Enterococcus faecalis [10]) was greater than 14 µM. The MIC (Enterococcus faecalis [10]) was greater than 14 µM, the MBC (Staphylococcus aureus [11]) was greater than 14 µM and the MIC (Staphylococcus aureus [11]) was greater than 14 µM.

Reference: ChEMBL document CHEMBL1153900, “Structure-activity studies of echinomycin antibiotics against drug-resistant and biofilm-forming Staphylococcus aureus and Enterococcus faecalis” (Bioorg Med Chem Lett, 2009)
